Laboratory results reported in ChEMBL document CHEMBL1212770, “Molecular and biochemical characterization of the natural chromosome-encoded class A beta-lactamase from Pseudomonas luteola” (Antimicrob Agents Chemother, 2010).
≈ marks a conversion by molar mass, not a printed value. Calls of active or inactive are those of the source. No cut-off for these calls is given here.

Legend:
[1] = tested on: Pseudomonas luteola; experiment: Antimicrobial activity against Pseudomonas luteola expressing blaLUT-2 to blaLUT-6 by Etest method; type: functional
[2] = tested on: Escherichia coli; experiment: Antimicrobial activity against Escherichia coli DH10B transfected with pBK-L3 expressing blaLUT-1 by Etest method; type: functional; details: K-12 DH10B
[3] = tested on: Pseudomonas luteola; experiment: Antimicrobial activity against Pseudomonas luteola expressing blaLUT-2 to blaLUT-6 by Etest method in presence of 4 ug/ml Tazobactam; type: functional
[4] = tested on: Escherichia coli; experiment: Antimicrobial activity against Escherichia coli DH10B by Etest method; type: functional; details: K-12 DH10B
[5] = tested on: Pseudomonas luteola; experiment: Antimicrobial activity against Pseudomonas luteola LAM expressing blaLUT-1 by Etest method; type: functional
[6] = tested on: Pseudomonas luteola; experiment: Antimicrobial activity against Pseudomonas luteola LAM expressing blaLUT-1 by Etest method in presence of 4 ug/ml Tazobactam; type: functional
[7] = tested on: Escherichia coli; experiment: Antimicrobial activity against Escherichia coli DH10B transfected with pBK-L3 expressing blaLUT-1 by Etest method in presence of 4 ug/ml Tazobactam; type: functional; details: K-12 DH10B
[8] = tested on: Escherichia coli; experiment: Antimicrobial activity against Escherichia coli DH10B by Etest method in presence of 4 ug/ml Tazobactam; type: functional; details: K-12 DH10B
[9] = tested on: Escherichia coli; experiment: Antimicrobial activity against Escherichia coli DH10B by Etest method in presence of 4 ug/ml clavulanic acid; type: functional; details: K-12 DH10B
[10] = tested on: Pseudomonas luteola; experiment: Antimicrobial activity against Pseudomonas luteola expressing blaLUT-2 to blaLUT-6 by Etest method in presence of 4 ug/ml clavulanic acid; type: functional
[11] = tested on: Escherichia coli; experiment: microbe, parasite or virus in culture; details: K-12 DH10B
[12] = tested on: Pseudomonas luteola; experiment: Antimicrobial activity against Pseudomonas luteola LAM expressing blaLUT-1 by Etest method in presence of 4 ug/ml clavulanic acid; type: functional
[13] = tested on: Pseudomonas luteola; experiment: Antimicrobial activity against Pseudomonas luteola by disk diffusion method; type: functional
How it was run: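 Disk diffusion panel of 32 antimicrobial drugs tested on P. luteola clinical isolates and the type strain. Isolates were identified by API-20 NE and by sequencing of PCR-amplified rrs and rpoB.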

[14] = tested on: Pseudomonas luteola; experiment: Antimicrobial activity against Pseudomonas luteola by Etest method; type: functional
[15] = substrate: C[C@H]1[C@H](NC(=O)/C(=N\OC(C)(C)C(=O)O)c2csc(N)n2)C(=O)N1S(=O)(=O)O; experiment: (§1) Ratio of kcat/Km for Pseudomonas luteola LAM Beta-lactamase LUT-1
How it was run: (§2)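 LUT-1 was purified from E. coli DH5α(pBK-L3) grown for 18 h at 37°C in 2× yeast-tryptone broth with kanamycin 20 μg/ml and amoxicillin 32 μg/ml. Purification used Q Sepharose ion exchange, then Superose 12 gel filtration, with purity checked by SDS-PAGE. Km and kcat were determined by a computerized microacidimetric method, each three times, with coefficients of variation not exceeding 15%.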

[16] = substrate: CC1(C)S[C@@H]2[C@H](NC(=O)[C@H](N)c3ccc(O)cc3)C(=O)N2[C@H]1C(=O)O; experiment: as §1; how it was run: as §2
[17] = substrate: CC1(C)S[C@@H]2[C@H](NC(=O)[C@H](C(=O)O)c3ccsc3)C(=O)N2[C@H]1C(=O)O; experiment: as §1; how it was run: as §2
[18] = substrate: CCN1CCN(C(=O)N[C@@H](C(=O)N[C@@H]2C(=O)N3[C@@H]2SC(C)(C)[C@@H]3C(=O)O)c2ccccc2)C(=O)C1=O; experiment: as §1; how it was run: as §2
[19] = substrate: CC1(C)S[C@@H]2[C@H](NC(=O)Cc3ccccc3)C(=O)N2[C@H]1C(=O)O; experiment: as §1; how it was run: as §2
[20] = substrate: CC(=O)OCC1=C(C(=O)O)N2C(=O)[C@@H](NC(=O)Cc3cccs3)[C@H]2SC1; experiment: as §1; how it was run: as §2
[21] = substrate: CC(C)(O/N=C(\C(=O)N[C@@H]1C(=O)N2C(C(=O)[O-])=C(C[n+]3ccccc3)CS[C@H]12)c1csc(N)n1)C(=O)O; experiment: as §1; how it was run: as §2
[22] = substrate: CO/N=C(\C(=O)N[C@@H]1C(=O)N2C(C(=O)O)=C(COC(N)=O)CS[C@H]12)c1ccco1; experiment: as §1; how it was run: as §2
[23] = substrate: CO/N=C(\C(=O)N[C@@H]1C(=O)N2C(C(=O)O)=C(COC(C)=O)CS[C@H]12)c1csc(N)n1; experiment: as §1; how it was run: as §2
[24] = substrate: C[C@H]1[C@H](NC(=O)/C(=N\OC(C)(C)C(=O)O)c2csc(N)n2)C(=O)N1S(=O)(=O)O; experiment: (§3) Activity of Pseudomonas luteola LAM Beta-lactamase LUT-1; how it was run: as §2
[25] = substrate: CC1(C)S[C@@H]2[C@H](NC(=O)[C@H](N)c3ccc(O)cc3)C(=O)N2[C@H]1C(=O)O; experiment: as §3; how it was run: as §2
[26] = substrate: CC1(C)S[C@@H]2[C@H](NC(=O)[C@H](C(=O)O)c3ccsc3)C(=O)N2[C@H]1C(=O)O; experiment: as §3; how it was run: as §2
[27] = substrate: CCN1CCN(C(=O)N[C@@H](C(=O)N[C@@H]2C(=O)N3[C@@H]2SC(C)(C)[C@@H]3C(=O)O)c2ccccc2)C(=O)C1=O; experiment: as §3; how it was run: as §2
[28] = substrate: CC1(C)S[C@@H]2[C@H](NC(=O)Cc3ccccc3)C(=O)N2[C@H]1C(=O)O; experiment: as §3; how it was run: as §2
[29] = substrate: CC(=O)OCC1=C(C(=O)O)N2C(=O)[C@@H](NC(=O)Cc3cccs3)[C@H]2SC1; experiment: as §3; how it was run: as §2
[30] = substrate: CC(C)(O/N=C(\C(=O)N[C@@H]1C(=O)N2C(C(=O)[O-])=C(C[n+]3ccccc3)CS[C@H]12)c1csc(N)n1)C(=O)O; experiment: as §3; how it was run: as §2
[31] = substrate: CO/N=C(\C(=O)N[C@@H]1C(=O)N2C(C(=O)O)=C(COC(N)=O)CS[C@H]12)c1ccco1; experiment: as §3; how it was run: as §2
[32] = substrate: CO/N=C(\C(=O)N[C@@H]1C(=O)N2C(C(=O)O)=C(COC(C)=O)CS[C@H]12)c1csc(N)n1; experiment: as §3; how it was run: as §2

CCN1CCN(C(=O)N[C@@H](C(=O)N[C@@H]2C(=O)N3[C@@H]2SC(C)(C)[C@@H]3C(=O)O)c2ccccc2)C(=O)C1=O [PIPERACILLIN]
MIC [1]: 2 µg/mL (≈ 3.86 µM) | MIC [2]: 8 µg/mL (≈ 15.5 µM) | MIC [3]: 1 µg/mL | MIC [4]: 1 µg/mL (≈ 1.93 µM) | MIC [5]: 2 µg/mL (≈ 3.86 µM) | MIC [6]: 1 µg/mL | MIC [7]: 1 µg/mL | MIC [8]: 1 µg/mL

CC(C)(O/N=C(\C(=O)N[C@@H]1C(=O)N2C(C(=O)[O-])=C(C[n+]3ccccc3)CS[C@H]12)c1csc(N)n1)C(=O)O [CEFTAZIDIME]
MIC [9]: 0.25 µg/mL | MIC [1]: 0.5 µg/mL (≈ 0.915 µM) | MIC [10]: 0.25 µg/mL | MIC [2]: 1 µg/mL (≈ 1.83 µM) | MIC [11]: 0.5 µg/mL (≈ 0.915 µM) | MIC [4]: 0.125 µg/mL (≈ 0.229 µM) | MIC [5]: 0.5 µg/mL (≈ 0.915 µM) | MIC [12]: 0.25 µg/mL

Cn1nnnc1SCC1=C(C(=O)O)N2C(=O)[C@@H](NC(=O)[C@H](O)c3ccccc3)[C@H]2SC1
Activity [13]: inactive

CCn1cc(C(=O)O)c(=O)c2ccc(C)nc21 [NALIDIXIC ACID]
MIC [14]: 16 µg/mL (≈ 68.9 µM) | Activity [13]: inactive

CO/N=C(\C(=O)N[C@@H]1C(=O)N2C(C(=O)O)=C(COC(C)=O)CS[C@H]12)c1csc(N)n1 [CEFOTAXIME]
MIC [9]: < 0.06 µg/mL | MIC [1]: 2 µg/mL (≈ 4.39 µM) | MIC [10]: 1 µg/mL | MIC [2]: 1 µg/mL (≈ 2.2 µM) | MIC [11]: 0.06 µg/mL (≈ 0.132 µM) | MIC [4]: < 0.06 µg/mL | MIC [5]: 1 µg/mL (≈ 2.2 µM) | MIC [12]: 1 µg/mL

CO/N=C(\C(=O)N[C@@H]1C(=O)N2C(C(=O)[O-])=C(C[N+]3(C)CCCC3)CS[C@H]12)c1csc(N)n1
MIC [1]: 1 µg/mL (≈ 2.08 µM) | MIC [2]: 0.5 µg/mL (≈ 1.04 µM) | MIC [5]: 0.5 µg/mL (≈ 1.04 µM)

C[C@@H](O)[C@H]1C(=O)N2C(C(=O)O)=C(SCCNC=N)C[C@H]12 [IMIPENEM ANHYDROUS]
MIC [1]: 0.25 µg/mL (≈ 0.835 µM) | MIC [5]: 0.25 µg/mL (≈ 0.835 µM)

B1: Beta-lactamase (Pseudomonas luteola), Q670S6 (protein)
chain: MNVILNRRTFLLASAVVSASYSLGTLAGANRDDASFQDRLAKLEQQLNGRLGVCAIDTANGAQLGYRANERFAMNSTFKVMLASAFLARSQDEPGLLEERLTYTRADLVTYSPVTEKHVSTGMTVAELCAAGIQYSDNTAANVLMKKLGGPEAVTAFARSIGDTHFRLDRWETELNSAIPGDPRDTSTPQAMAMSLQRLALGDMLAADKQHQLQAWLKGNTTGGKRIRAGVPAGWQVGDKTGTGDYGSANDVAILWPPRRAPVVLALYSALENQQAEARNDVLADAARIVAEWVTG
kcat/Km [15]: 40000 M⁻¹ s⁻¹ | kcat/Km [16]: 1.05e+06 M⁻¹ s⁻¹ | kcat/Km [17]: 360000 M⁻¹ s⁻¹ | kcat/Km [18]: 1.14e+06 M⁻¹ s⁻¹ | kcat/Km [19]: 3.87e+06 M⁻¹ s⁻¹ | kcat/Km [20]: 2.59e+07 M⁻¹ s⁻¹ | kcat/Km [21]: 40000 M⁻¹ s⁻¹ | kcat/Km [22]: 1.19e+07 M⁻¹ s⁻¹ | kcat/Km [23]: 5.25e+06 M⁻¹ s⁻¹ | Km [24]: 40 µM | kcat [24]: 1.5 s⁻¹ | Km [25]: 20 µM | kcat [25]: 21 s⁻¹ | Km [26]: 14 µM | kcat [26]: 5 s⁻¹ | Km [27]: 7 µM | kcat [27]: 8 s⁻¹ | Km [28]: 8 µM | kcat [28]: 31 s⁻¹ | Km [29]: 21 µM | kcat [29]: 543 s⁻¹ | Km [30]: 35 µM | kcat [30]: 1.3 s⁻¹ | Km [31]: 24 µM | kcat [31]: 286 s⁻¹ | Km [32]: 86 µM | kcat [32]: 452 s⁻¹
